Experimental data: ChEMBL document CHEMBL3351374, “Semisynthetic teicoplanin derivatives as new influenza virus binding inhibitors: synthesis and antiviral studies” (Bioorg Med Chem Lett, 2014)
≈ marks a conversion by molar mass, not a printed value.

Legend:
Influenza A virus [1] = assay: Antiviral activity against Influenza A virus A/Virginia/ATCC3/2009 infected in MDCK cells assessed as virus-induced cytopathic effect after 72 hrs by microscopy; assay type: functional, organism-based; conditions: A/Virginia/ATCC3/2009, MDCK
[2] = Inhbition of Influenza A virus (A/X-31(H3N2) hemagglutinin binding to 2 hrs compound pre-incubated MDCK cells assessed as reduction in viral RNA measured after 1 hr by RT-qPCR analysis; assay type: cell-based
How it was run: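 Influenza virus binding to MDCK host cells measured with compound at 50, 10, 2 and 0.4 µM.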

[3] = Selectivity ratio of MCC for MDCK cells assessed as change in cell morphology after 72 hrs by microscopy to EC50 for Influenza A virus A/Virginia/ATCC3/2009 infected in MDCK cells; assay type: cell-based; conditions: dog
[4] = Retention time of the compound by HPLC method; assay type: physicochemical
[5] = Antiviral activity against Influenza A virus (A/HK/7/1987(H3N2)) infected in MDCK cells assessed as virus-induced cytopathic effect after 72 hrs by microscopy; assay type: functional, cell-based, Influenza A virus (A/Hong Kong/7/1987(H3N2))
Influenza B virus [6] = assay: Antiviral activity against Influenza B virus (B/HK/05/1972) infected in MDCK cells assessed as reduction in host cell viability after 72 hrs by MTS assay; assay type: functional, cell-based; conditions: B/Hong Kong/05/1972, MDCK
Influenza A virus [7] = assay: Antiviral activity against Influenza A virus A/Virginia/ATCC3/2009 infected in MDCK cells assessed as reduction in host cell viability after 72 hrs by MTS assay; assay type: functional, organism-based; conditions: A/Virginia/ATCC3/2009, MDCK
Influenza A virus [8] = assay: Antiviral activity against Influenza A virus (A/PR/8/34(H1N1)) infected in MDCK cells assessed as reduction in host cell viability after 72 hrs by MTS assay; assay type: functional, organism-based; conditions: A/Puerto Rico/8/1934(H1N1)
Influenza A virus [9] = assay: Antiviral activity against Influenza A virus (A/PR/8/34(H1N1)) infected in MDCK cells assessed as virus-induced cytopathic effect after 72 hrs by microscopy; assay type: functional, organism-based; conditions: A/Puerto Rico/8/1934(H1N1)
[10] = Antiviral activity against Influenza A virus (A/HK/7/1987(H3N2)) infected in MDCK cells assessed as reduction in host cell viability after 72 hrs by MTS assay; assay type: functional, cell-based, Influenza A virus (A/Hong Kong/7/1987(H3N2))
[11] = Cytotoxicity against MDCK cells assessed as reduction in cell viability after 72 hrs by MTS assay; assay type: cell-based, Canis lupus familiaris; conditions: dog
[12] = Selectivity ratio of CC50 for MDCK cells assessed as reduction in cell viability after 72 hrs by MTS assay to EC50 for Influenza A virus A/Virginia/ATCC3/2009 infected in MDCK cells; assay type: cell-based; conditions: dog, read-out: Ratio CC50/EC50
Influenza B virus [13] = assay: Antiviral activity against Influenza B virus (B/HK/05/1972) infected in MDCK cells assessed as virus-induced cytopathic effect after 72 hrs by microscopy; assay type: functional, cell-based; conditions: B/Hong Kong/05/1972, MDCK
[14] = Cytotoxicity against chicken RBC assessed as minimum concentration required for hemagglutination by microscopy; assay type: cell-based, Gallus gallus; conditions: erythrocyte
How it was run: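 Chicken red blood cells incubated with compound without virus. The value is the minimal concentration causing hemagglutination.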

[15] = Cytotoxicity against MDCK cells assessed as change in cell morphology after 72 hrs by microscopy; assay type: cell-based, Canis lupus familiaris; conditions: dog
How it was run: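 Uninfected MDCK cells exposed to compound. MCC is the minimal concentration causing minimal alterations in cell morphology, assessed by microscopy.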

Influenza A virus [16] = assay: Antiviral activity against Influenza A virus infected in chicken RBC assessed as minimum concentration required for inhibition of 4 hemagglutinating units of virus-induced hemagglutination after 1 hr by microscopy; assay type: functional
How it was run: (§1)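 Chicken red blood cells incubated with virus at 1, 2 or 4 HA-U plus compound. The value is the minimal concentration causing inhibition of hemagglutination.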

Staphylococcus aureus [17] = assay: Antibacterial activity against methicillin-sensitive Staphylococcus aureus ATCC 29213 by broth microdilution method; assay type: functional
Enterococcus faecalis [18] = assay: Antibacterial activity against vanA gene-positive Enterococcus faecalis ATCC 51299 by broth microdilution method; assay type: functional
Enterococcus faecalis [19] = assay: Antibacterial activity against vanA gene-positive Enterococcus faecalis 15376 by broth microdilution method; assay type: functional
Staphylococcus aureus [20] = assay: Antibacterial activity against methicillin-resistant Staphylococcus aureus ATCC 33591 by broth microdilution method; assay type: functional
[21] = test system: Staphylococcus epidermidis; assay: Antibacterial activity against biofilm forming Staphylococcus epidermidis ATCC 35984 by broth microdilution method; assay type: functional
Bacillus spizizenii = assay: Antibacterial activity against Bacillus subtilis ATCC 6633 by broth microdilution method; assay type: functional
Enterococcus faecalis [22] = assay: Antibacterial activity against Enterococcus faecalis ATCC 29212 by broth microdilution method; assay type: functional
Influenza A virus [23] = assay: Antiviral activity against Influenza A virus infected in chicken RBC assessed as minimum concentration required for inhibition of 1 hemagglutinating unit of virus-induced hemagglutination after 1 hr by microscopy; assay type: functional; how it was run: as §1
[24] = test system: Staphylococcus epidermidis; assay: Antibacterial activity against biofilm forming Staphylococcus epidermidis harboring mecA gene by broth microdilution method; assay type: functional
Influenza A virus [25] = assay: Antiviral activity against Influenza A virus infected in chicken RBC assessed as minimum concentration required for inhibition of 2 hemagglutinating units of virus-induced hemagglutination after 1 hr by microscopy; assay type: functional; how it was run: as §1

SMILES | EC50 (Influenza A virus [1]) | Retention_time [4] | EC50 [5] | EC50 (Influenza B virus [6]) | EC50 (Influenza A virus [7]) | EC50 (Influenza A virus [8]) | EC50 (Influenza A virus [9]) | EC50 [10] | CC50 at 72 h [11] | EC50 (Influenza B virus [13]) | MCC at 72 h [15] | MIC (Staphylococcus aureus [17]) | MIC (Enterococcus faecalis [18]) | MIC (Enterococcus faecalis [19]) | MIC (Staphylococcus aureus [20]) | MIC [21] | MIC (Bacillus spizizenii) | MIC (Enterococcus faecalis [22]) | MIC [24] | further results
CCCCCCCCO[C@@H]1[C@@H](OCCCCCCCC)[C@@H](OC)O[C@H](COCCOCCOCCOCCOCc2cn([C@H]3C(=O)N[C@@H]4Cc5ccc(c(Cl)c5)Oc5cc6cc(c5O)Oc5ccc(cc5Cl)[C@@H](O[C@@H]5O[C@H](CO)[C@@H](O)[C@H](O)[C@H]5NC(C)=O)[C@@H]5NC(=O)[C@H](NC(=O)[C@@H]6NC(=O)[C@@H](NC4=O)c4cc(O)cc(c4)Oc4cc3ccc4O)c3ccc(O)c(c3)-c3c(O)cc(O)cc3[C@@H](C(=O)O)NC5=O)nn2)[C@H]1OCc1ccc(OC)cc1 [listing 1 of 2 here] | 1.4 µM | 8.16 min | 1.8 µM | 1.5 µM | < 0.8 µM | 1.2 µM | 0.8 µM | 1.2 µM | 11 µM | > 100 µM | 20 µM | – | – | – | – | – | – | – | – | IC50 [2]: 4.7 µM; selectivity ratio at 72 h [3]: 4; selectivity ratio at 72 h [12]: 4; Activity [14]: 50 µM
CCCCCCCCO[C@@H]1[C@@H](OCCCCCCCC)[C@@H](OC)O[C@H](COCCOCCOCCOCCOCc2cn([C@H]3C(=O)N[C@@H]4Cc5ccc(c(Cl)c5)Oc5cc6cc(c5O)Oc5ccc(cc5Cl)[C@@H](O[C@@H]5O[C@H](CO)[C@@H](O)[C@H](O)[C@H]5NC(C)=O)[C@@H]5NC(=O)[C@H](NC(=O)[C@@H]6NC(=O)[C@@H](NC4=O)c4cc(O)cc(c4)Oc4cc3ccc4O)c3ccc(O)c(c3)-c3c(O)cc(O)cc3[C@@H](C(=O)O)NC5=O)nn2)[C@H]1OCc1ccc(OC)cc1 [listing 2 of 2 here] | – | – | – | – | – | – | – | – | – | – | – | 128 µg/mL (≈ 58.7 µM) | 256 µg/mL (≈ 117 µM) | 128 µg/mL (≈ 58.7 µM) | 64 µg/mL (≈ 29.3 µM) | 16 µg/mL (≈ 7.34 µM) | 256 µg/mL (≈ 117 µM) | 32 µg/mL (≈ 14.7 µM) | 256 µg/mL (≈ 117 µM) | Activity (Influenza A virus [16]): 12 µM; Activity (Influenza A virus [23]): 0.78 µM; Activity (Influenza A virus [25]): 6.3 µM
C.CCCCCCCCO[C@H]1[C@@H](OC)O[C@H](COCCOCCOCCOCCOCc2cn([C@H]3C(=O)N[C@@H]4Cc5ccc(c(Cl)c5)Oc5cc6cc(c5O)Oc5ccc(cc5Cl)[C@@H](O[C@@H]5O[C@H](CO)[C@@H](O)[C@H](O)[C@H]5NC(C)=O)[C@@H]5NC(=O)[C@H](NC(=O)[C@@H]6NC(=O)[C@@H](NC4=O)c4cc(O)cc(c4)Oc4cc3ccc4O)c3ccc(O)c(c3)-c3c(O)cc(O)cc3[C@@H](C(=O)O)NC5=O)nn2)[C@@H](O)[C@@H]1OCCCCCCCC [listing 1 of 2 here] | 1.8 µM | 8.17 min | 2.3 µM | > 100 µM | 1.3 µM | > 100 µM | > 100 µM | 2.2 µM | 12 µM | > 100 µM | ≥ 4 µM | – | – | – | – | – | – | – | – | IC50 [2]: 7 µM; selectivity ratio at 72 h [3]: 4; selectivity ratio at 72 h [12]: 4; Activity [14]: 50 µM
C.CCCCCCCCO[C@H]1[C@@H](OC)O[C@H](COCCOCCOCCOCCOCc2cn([C@H]3C(=O)N[C@@H]4Cc5ccc(c(Cl)c5)Oc5cc6cc(c5O)Oc5ccc(cc5Cl)[C@@H](O[C@@H]5O[C@H](CO)[C@@H](O)[C@H](O)[C@H]5NC(C)=O)[C@@H]5NC(=O)[C@H](NC(=O)[C@@H]6NC(=O)[C@@H](NC4=O)c4cc(O)cc(c4)Oc4cc3ccc4O)c3ccc(O)c(c3)-c3c(O)cc(O)cc3[C@@H](C(=O)O)NC5=O)nn2)[C@@H](O)[C@@H]1OCCCCCCCC [listing 2 of 2 here] | – | – | – | – | – | – | – | – | – | – | – | 16 µg/mL | 4 µg/mL | 8 µg/mL | 8 µg/mL | 8 µg/mL | 4 µg/mL | 2 µg/mL | 256 µg/mL | Activity (Influenza A virus [16]): 3.1 µM; Activity (Influenza A virus [23]): 0.39 µM; Activity (Influenza A virus [25]): 0.78 µM
COc1ccc(CO[C@H]2[C@H](OC)[C@@H](OC)[C@@H](OC)O[C@@H]2COCCOCCOCCOCCOCc2cn([C@H]3C(=O)N[C@@H]4Cc5ccc(c(Cl)c5)Oc5cc6cc(c5O)Oc5ccc(cc5Cl)[C@@H](O[C@@H]5O[C@H](CO)[C@@H](O)[C@H](O)[C@H]5NC(C)=O)[C@@H]5NC(=O)[C@H](NC(=O)[C@@H]6NC(=O)[C@@H](NC4=O)c4cc(O)cc(c4)Oc4cc3ccc4O)c3ccc(O)c(c3)-c3c(O)cc(O)cc3[C@@H](C(=O)O)NC5=O)nn2)cc1 [listing 1 of 2 here] | > 100 µM | 5.73 min | > 100 µM | > 100 µM | > 100 µM | > 100 µM | > 100 µM | > 100 µM | 47 µM | > 100 µM | ≥ 20 µM | – | – | – | – | – | – | – | – | –
COc1ccc(CO[C@H]2[C@H](OC)[C@@H](OC)[C@@H](OC)O[C@@H]2COCCOCCOCCOCCOCc2cn([C@H]3C(=O)N[C@@H]4Cc5ccc(c(Cl)c5)Oc5cc6cc(c5O)Oc5ccc(cc5Cl)[C@@H](O[C@@H]5O[C@H](CO)[C@@H](O)[C@H](O)[C@H]5NC(C)=O)[C@@H]5NC(=O)[C@H](NC(=O)[C@@H]6NC(=O)[C@@H](NC4=O)c4cc(O)cc(c4)Oc4cc3ccc4O)c3ccc(O)c(c3)-c3c(O)cc(O)cc3[C@@H](C(=O)O)NC5=O)nn2)cc1 [listing 2 of 2 here] | – | – | – | – | – | – | – | – | – | – | – | 16 µg/mL (≈ 8.06 µM) | 32 µg/mL (≈ 16.1 µM) | 32 µg/mL (≈ 16.1 µM) | 32 µg/mL (≈ 16.1 µM) | 16 µg/mL (≈ 8.06 µM) | 16 µg/mL (≈ 8.06 µM) | 32 µg/mL (≈ 16.1 µM) | 32 µg/mL (≈ 16.1 µM) | –
NC12CC3CC(CC(C3)C1)C2 [AMANTADINE] | > 500 µM | – | 0.45 µM | > 500 µM | > 500 µM | 111 µM | – | 0.5 µM | > 500 µM | > 500 µM | > 500 µM | – | – | – | – | – | – | – | – | –
NC(=O)c1ncn([C@@H]2O[C@H](CO)[C@@H](O)[C@H]2O)n1 [RIBAVIRIN] | – | – | 6.8 µM | 8.2 µM | – | 21 µM | – | 7.3 µM | > 100 µM | – | ≥ 20 µM | – | – | – | – | – | – | – | – | –
CC(N)C12CC3CC(CC(C3)C1)C2 (stereo unspecified) [RIMANTADINE] | > 500 µM | – | 0.051 µM | > 500 µM | > 500 µM | 5.3 µM | 4.6 µM | 0.046 µM | > 500 µM | > 500 µM | ≥ 500 µM | – | – | – | – | – | – | – | – | –
CC(=O)N[C@H]1[C@H]([C@H](O)[C@H](O)CO)OC(C(=O)O)=C[C@@H]1NC(=N)N [ZANAMIVIR] | 45 µM | – | 8.9 µM | 9.4 µM | 20 µM | 0.5 µM | 0.47 µM | 9 µM | > 100 µM | 12 µM | > 100 µM | – | – | – | – | – | – | – | – | –
